Experimental data taken from ChEMBL document CHEMBL1124240, “Substrate analogue inhibitors of the IgA1 proteinases from Neisseria gonorrhoeae” (J Med Chem, 1988).
Where “and” joins values, the source holds several entries; their conditions need not be identical. Equal values may be shown once. Bridge positions count the residues as written; N and C are the ends. Peptide text beside a SMILES is read from it. I, II: the chains in the order shown.

Each molecule was assayed against T1, IgA-specific serine endopeptidase autotransporter (Neisseria gonorrhoeae, UniProt P09790) (assay: Tested for inhibitory activity against IgA1 proteinase assayed in 40% TFE).
T1 sequence (P09790 whole entry): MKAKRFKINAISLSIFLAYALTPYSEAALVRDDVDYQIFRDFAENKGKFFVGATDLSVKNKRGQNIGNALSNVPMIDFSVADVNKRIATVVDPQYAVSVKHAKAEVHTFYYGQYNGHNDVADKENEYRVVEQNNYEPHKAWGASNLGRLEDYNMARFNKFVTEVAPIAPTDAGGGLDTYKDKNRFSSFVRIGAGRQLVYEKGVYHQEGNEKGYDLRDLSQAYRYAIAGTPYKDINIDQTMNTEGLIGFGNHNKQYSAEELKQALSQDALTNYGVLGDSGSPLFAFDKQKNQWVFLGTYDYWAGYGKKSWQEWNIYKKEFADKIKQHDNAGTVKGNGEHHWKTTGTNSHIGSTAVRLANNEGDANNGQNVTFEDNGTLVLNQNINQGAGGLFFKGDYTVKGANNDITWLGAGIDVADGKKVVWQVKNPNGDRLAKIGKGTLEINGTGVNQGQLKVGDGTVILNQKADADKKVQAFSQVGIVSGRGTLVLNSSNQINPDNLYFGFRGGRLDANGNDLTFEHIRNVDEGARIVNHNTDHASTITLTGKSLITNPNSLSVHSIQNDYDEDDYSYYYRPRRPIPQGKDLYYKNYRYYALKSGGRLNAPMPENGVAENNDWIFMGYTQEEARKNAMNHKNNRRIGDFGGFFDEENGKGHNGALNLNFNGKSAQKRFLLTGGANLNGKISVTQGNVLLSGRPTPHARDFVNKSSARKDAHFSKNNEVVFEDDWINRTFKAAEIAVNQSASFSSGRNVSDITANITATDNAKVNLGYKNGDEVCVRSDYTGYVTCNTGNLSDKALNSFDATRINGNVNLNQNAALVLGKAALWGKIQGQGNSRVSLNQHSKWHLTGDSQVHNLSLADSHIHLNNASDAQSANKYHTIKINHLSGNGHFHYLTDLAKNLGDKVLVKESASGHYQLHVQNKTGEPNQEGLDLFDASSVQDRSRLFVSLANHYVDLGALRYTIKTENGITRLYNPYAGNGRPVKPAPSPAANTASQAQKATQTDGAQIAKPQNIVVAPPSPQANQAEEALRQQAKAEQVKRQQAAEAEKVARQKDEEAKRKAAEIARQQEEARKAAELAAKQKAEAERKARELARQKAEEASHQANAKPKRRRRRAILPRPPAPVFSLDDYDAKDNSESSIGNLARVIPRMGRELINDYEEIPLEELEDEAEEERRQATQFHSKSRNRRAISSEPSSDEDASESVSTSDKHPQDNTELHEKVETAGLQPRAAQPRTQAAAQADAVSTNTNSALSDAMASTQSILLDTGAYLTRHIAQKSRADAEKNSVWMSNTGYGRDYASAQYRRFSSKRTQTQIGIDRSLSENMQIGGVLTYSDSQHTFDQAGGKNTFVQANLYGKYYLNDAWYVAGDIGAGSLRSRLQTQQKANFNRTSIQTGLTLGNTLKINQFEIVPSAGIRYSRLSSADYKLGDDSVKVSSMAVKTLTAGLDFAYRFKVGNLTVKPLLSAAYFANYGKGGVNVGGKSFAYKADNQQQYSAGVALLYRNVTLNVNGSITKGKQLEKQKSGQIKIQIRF
Method in brief: (§1)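 Buffer contained 40% trifluoroethanol to dissolve the peptide. Type 1 and type 2 N. gonorrhoeae IgA1 proteinases (partially purified) were preincubated with inhibitor for 30 min at 37 °C, then cleaved 125I-labelled monomeric human IgA1. Samples were taken every 10 min over 30 min, boiled and run on SDS-PAGE. Fd/Fc/α-chain segment counts gave percent cleavage, and the rate was taken from the slope.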
`CC(=O)N[C@H](C(=O)N1CCC[C@H]1C(=O)N1CCC[C@H]1C(=O)N[C@@H](CSSC[C@H](NC(=O)[C@@H]1CCCN1C(=O)[C@@H]1CCCN1C(=O)[C@@H](NC(C)=O)[C@@H](C)O)C(=O)N1CCC[C@H]1C(=O)N[C@@H](CO)C(=O)N1CCC[C@H]1C(=O)N[C@@H](CO)C(N)=O)C(=O)N1CCC[C@H]1C(=O)N[C@@H](CO)C(=O)N1CCC[C@H]1C(=O)N[C@@H](CO)C(N)=O)[C@@H](C)O` (I: Ac-TPPCPSPS-NH2 / II: Ac-TPPCPSPS-NH2; disulfide I:4-II:4) gave an IC50 of 170 µM.

The molecules below were run against T1, IgA-specific serine endopeptidase autotransporter (assay: Tested for inhibitory activity against IgA1 proteinase in 40% TFE).
Method in brief: as §1
`CC(=O)N[C@H](C(=O)N1CCC[C@H]1C(=O)N1CCC[C@H]1C(=O)N[C@@H](CSSC[C@H](NC(=O)[C@@H]1CCCN1C(=O)[C@@H]1CCCN1C(=O)[C@@H](NC(C)=O)[C@@H](C)O)C(=O)N1CCC[C@H]1C(=O)N[C@@H](CO)C(=O)N1CCC[C@H]1C(=O)N[C@@H](CO)C(N)=O)C(=O)N1CCC[C@H]1C(=O)N[C@@H](CO)C(=O)N1CCC[C@H]1C(=O)N[C@@H](CO)C(N)=O)[C@@H](C)O` (I: Ac-TPPCPSPS-NH2 / II: Ac-TPPCPSPS-NH2; disulfide I:4-II:4) showed an IC50 of 200 µM.

Each molecule was assayed against IgA-specific serine endopeptidase autotransporter (Neisseria gonorrhoeae) (UniProt P09790) (assay: Percent inhibition was tested against IgA1 proteinase at 0.30 mM).
IgA-specific serine endopeptidase autotransporter (Neisseria gonorrhoeae), sequence (P09790 whole entry): as above
Method in brief: (§2)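 Type 1 and type 2 IgA1 proteinases from N. gonorrhoeae, partially purified from cell-free defined-medium cultures and stored at -70 °C. Peptides were in 0.05 M Tris-HCl, pH 7.5, and preincubated with enzyme for 30 min at 37 °C. Substrate was monoclonal monomeric human serum IgA1, 125I-labelled. Samples were taken at 10-min intervals over 30 min and run on SDS-PAGE with autoradiography. Fd, Fc and uncleaved α-chain bands were counted, and the rate came from the slope of percent cleavage versus time.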
In the case of `C[C@H](O)[C@H](NC(=O)[C@@H]1CCCN1C(=O)[C@@H]1CCCN1C(=O)[C@@H](N)[C@@H](C)O)C(=O)N1CCC[C@H]1C(=O)N[C@@H](CO)C(=O)N1CCC[C@H]1C(=O)N[C@@H](CO)C(=O)N[C@H](C(=O)N1CCC[C@H]1C(=O)N1CCC[C@H]1C(=O)N[C@H](C(=O)N1CCC[C@H]1C(=O)N[C@@H](CO)N1CCC[C@H]1C(=O)N[C@@H](CO)C(=O)O)[C@@H](C)O)[C@H](C)O`, the inhibition is reported as 19%.

These molecules were tested against IgA-specific serine endopeptidase autotransporter (Neisseria gonorrhoeae) (UniProt P09790) (assay: Tested for inhibitory activity against IgA1 proteinase at >2 mM).
Method in brief: as §2
Molecule `CC(=O)N[C@H](C(=O)N1CCC[C@H]1C(=O)N1CCC[C@H]1C(=O)N[C@H](C(=O)N1CCC[C@H]1C(=O)N[C@@H](CSSC[C@H](NC(=O)[C@@H]1CCCN1C(=O)[C@@H](NC(=O)[C@@H]1CCCN1C(=O)[C@@H]1CCCN1C(=O)[C@@H](NC(C)=O)[C@@H](C)O)[C@@H](C)O)C(=O)N1CCC[C@H]1C(=O)N[C@@H](CO)C(N)=O)C(=O)N1CCC[C@H]1C(=O)N[C@@H](CO)C(N)=O)[C@H](C)O)[C@@H](C)O` has an inhibition of 0%.

Each molecule was assayed against T1, IgA-specific serine endopeptidase autotransporter (assay: Tested for inhibitory activity against IgA1 proteinase).
Method in brief: as §2
Work on `CC(=O)N[C@H](C(=O)N1CCC[C@H]1C(=O)N1CCC[C@H]1C(=O)N[C@H](C(=O)N1CCC[C@H]1C(=O)N[C@@H](CO)C(=O)N1CCC[C@H]1C(=O)N[C@@H](CSSC[C@H](NC(=O)[C@@H]1CCCN1C(=O)[C@H](CO)NC(=O)[C@@H]1CCCN1C(=O)[C@@H](NC(=O)[C@@H]1CCCN1C(=O)[C@@H]1CCCN1C(=O)[C@@H](NC(C)=O)[C@@H](C)O)[C@@H](C)O)C(N)=O)C(N)=O)[C@@H](C)O)[C@@H](C)O` yielded an IC50 of 3300 µM.
Work on `CC(=O)N[C@H](C(=O)N1CCC[C@H]1C(=O)N1CCC[C@H]1C(=O)N[C@H](C(=O)N1CCC[C@H]1C(=O)N[C@@H](CSSC[C@H](NC(=O)[C@@H]1CCCN1C(=O)[C@@H](NC(=O)[C@@H]1CCCN1C(=O)[C@@H]1CCCN1C(=O)[C@@H](NC(C)=O)[C@@H](C)O)[C@@H](C)O)C(=O)N1CCC[C@H]1C(=O)N[C@@H](CO)C(N)=O)C(=O)N1CCC[C@H]1C(=O)N[C@@H](CO)C(N)=O)[C@@H](C)O)[C@@H](C)O` yielded an IC50 of 5150 µM.
`CC(=O)N[C@@H](CSSC[C@H](NC(C)=O)C(=O)N1CCC[C@H]1C(=O)N1CCC[C@H]1C(=O)N[C@H](C(=O)N1CCC[C@H]1C(=O)N[C@@H](CO)C(=O)N1CCC[C@H]1C(=O)N[C@@H](CO)C(N)=O)[C@@H](C)O)C(=O)N1CCC[C@H]1C(=O)N1CCC[C@H]1C(=O)N[C@H](C(=O)N1CCC[C@H]1C(=O)N[C@@H](CO)C(=O)N1CCC[C@H]1C(=O)N[C@@H](CO)C(N)=O)[C@@H](C)O` (I: Ac-CPPTPSPS-NH2 / II: Ac-CPPTPSPS-NH2; disulfide I:1-II:1) was tested, and the IC50 was 1810 µM and 3450 µM.
With Ac-CPPTPSPS-NH2 the IC50 was 310 µM and 120 µM.
For Ac-TPPTPCPS-NH2, the IC50 was 200 µM and 50 µM.
For Ac-TPPTPSPC-NH2, the IC50 was 1030 µM and 490 µM.
Ac-TPPTPSPS-NH2 was tested, and the IC50 was 9350 µM and 6680 µM.
In the case of Ac-TPPTPSPS-OH, the IC50 is reported as 1570 µM and 510 µM.
With H-TPPTPSPS-NH2 the IC50 was 400 µM and 180 µM.
For H-TPPTPSPS-OH, the IC50 was 260 µM and 500 µM.
In the case of H-TPPTPSPSTPPTPSPS-OH, the IC50 is reported as 310 µM.
